# Results taken from ChEMBL document CHEMBL5058577, “EUbOPEN Chemogenomics Library 2 (Multiplex)” (2022).
# System: Fibroblast
# Assay: Multiplex assay against human fibroblast
# Format: toxicity, cell-based
# Method in brief: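 With compound added, live cells were imaged on a CQ1 microscope at 37°C and 5% CO2; staining with Hoechst33342, BioTracker Green Microtubule Cytoskeleton Dye, MitoTracker Red and Annexin V Alexa Fluor 680 had been done at seeding. The CellPathfinder machine-learning gating scheme split cells into Hoechst high-intensity objects or normal cells, normal cells into healthy, pyknosed or fragmented nuclei, and pyknosed cells into mitotic or apoptotic. The tubulin, mitochondrial-mass and membrane-permeability phenotypes are per cents of healthy-nucleus cells.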
# [1] = 12 h, 1 µM, compound concentration 1 uM, replicate 1
# [2] = 12 h, 1 µM, compound concentration 1 uM, replicate 2
# [3] = 12 h, 10 µM, compound concentration 10 uM, replicate 1
# [4] = 12 h, 10 µM, compound concentration 10 uM, replicate 2
# [5] = 24 h, 1 µM, compound concentration 1 uM, replicate 1
# [6] = 24 h, 1 µM, compound concentration 1 uM, replicate 2
# [7] = 24 h, 10 µM, compound concentration 10 uM, replicate 1
# [8] = 24 h, 10 µM, compound concentration 10 uM, replicate 2
# [9] = 48 h, 1 µM, compound concentration 1 uM, replicate 1
# [10] = 48 h, 1 µM, compound concentration 1 uM, replicate 2
# [11] = 48 h, 10 µM, compound concentration 10 uM, replicate 1
# [12] = 48 h, 10 µM, compound concentration 10 uM, replicate 2
structure (smiles),measurement,setting,value
COc1ccc2c(c1)C(C(=O)N(Cc1ccc(N(C)C)cc1)c1ccc(C(C)C)cc1)CCC2.Cl (configuration not stated),Population Apoptotic (%),[1],57%
same,Population Fragmented Nuclei (%),[1],15%
same,Population Healthy Nuclei (%),[1],72%
same,Population Hoechst High Intensity Objects (%),[1],1%
same,Population Membrane Permeable-Phenotype (%),[1],1%
same,Population Mitochondria Different-Phenotype (%),[1],7%
same,Population Mitotic Cells (%),[1],42%
same,Population Normal (%),[1],98%
same,Population Pyknosed Nuclei (%),[1],11%
same,Population Tubulin-Different-Phenotype (%),[1],22%
same,Total Cell Count,[1],163
same,Population Apoptotic (%),[2],45%
same,Population Fragmented Nuclei (%),[2],20%
same,Population Healthy Nuclei (%),[2],55%
same,Population Hoechst High Intensity Objects (%),[2],5%
same,Population Membrane Permeable-Phenotype (%),[2],5%
same,Population Mitochondria Different-Phenotype (%),[2],15%
same,Population Mitotic Cells (%),[2],54%
same,Population Normal (%),[2],94%
same,Population Pyknosed Nuclei (%),[2],23%
same,Population Tubulin-Different-Phenotype (%),[2],57%
same,Total Cell Count,[2],138
same,Population Apoptotic (%),[3],58%
same,Population Fragmented Nuclei (%),[3],17%
same,Population Healthy Nuclei (%),[3],69%
same,Population Hoechst High Intensity Objects (%),[3],1%
same,Population Membrane Permeable-Phenotype (%),[3],0%
same,Population Mitochondria Different-Phenotype (%),[3],12%
same,Population Mitotic Cells (%),[3],41%
same,Population Normal (%),[3],98%
same,Population Pyknosed Nuclei (%),[3],13%
same,Population Tubulin-Different-Phenotype (%),[3],67%
same,Total Cell Count,[3],181
same,Population Apoptotic (%),[4],53%
same,Population Fragmented Nuclei (%),[4],38%
same,Population Healthy Nuclei (%),[4],51%
same,Population Hoechst High Intensity Objects (%),[4],2%
same,Population Membrane Permeable-Phenotype (%),[4],6%
same,Population Mitochondria Different-Phenotype (%),[4],14%
same,Population Mitotic Cells (%),[4],46%
same,Population Normal (%),[4],97%
same,Population Pyknosed Nuclei (%),[4],10%
same,Population Tubulin-Different-Phenotype (%),[4],77%
same,Total Cell Count,[4],148
same,Population Apoptotic (%),[5],55%
same,Population Fragmented Nuclei (%),[5],11%
same,Population Healthy Nuclei (%),[5],77%
same,Population Hoechst High Intensity Objects (%),[5],1%
same,Population Membrane Permeable-Phenotype (%),[5],0%
same,Population Mitochondria Different-Phenotype (%),[5],5%
same,Population Mitotic Cells (%),[5],44%
same,Population Normal (%),[5],98%
same,Population Pyknosed Nuclei (%),[5],11%
same,Population Tubulin-Different-Phenotype (%),[5],25%
same,Total Cell Count,[5],156
same,Population Fragmented Nuclei (%),[6],19%
same,Population Healthy Nuclei (%),[6],59%
same,Population Hoechst High Intensity Objects (%),[6],3%
same,Population Membrane Permeable-Phenotype (%),[6],2%
same,Population Mitochondria Different-Phenotype (%),[6],11%
same,Population Normal (%),[6],96%
same,Population Pyknosed Nuclei (%),[6],20%
same,Population Tubulin-Different-Phenotype (%),[6],41%
same,Total Cell Count,[6],136
same,Population Apoptotic (%),[7],50%
same,Population Fragmented Nuclei (%),[7],17%
same,Population Healthy Nuclei (%),[7],72%
same,Population Hoechst High Intensity Objects (%),[7],3%
same,Population Membrane Permeable-Phenotype (%),[7],0%
same,Population Mitochondria Different-Phenotype (%),[7],15%
same,Population Mitotic Cells (%),[7],50%
same,Population Normal (%),[7],96%
same,Population Pyknosed Nuclei (%),[7],10%
same,Population Tubulin-Different-Phenotype (%),[7],63%
same,Total Cell Count,[7],180
same,Population Apoptotic (%),[8],42%
same,Population Fragmented Nuclei (%),[8],39%
same,Population Healthy Nuclei (%),[8],55%
same,Population Hoechst High Intensity Objects (%),[8],2%
same,Population Membrane Permeable-Phenotype (%),[8],2%
same,Population Mitochondria Different-Phenotype (%),[8],12%
same,Population Mitotic Cells (%),[8],57%
same,Population Normal (%),[8],97%
same,Population Pyknosed Nuclei (%),[8],4%
same,Population Tubulin-Different-Phenotype (%),[8],85%
same,Total Cell Count,[8],148
same,Population Apoptotic (%),[9],66%
same,Population Fragmented Nuclei (%),[9],17%
same,Population Healthy Nuclei (%),[9],75%
same,Population Hoechst High Intensity Objects (%),[9],1%
same,Population Membrane Permeable-Phenotype (%),[9],1%
same,Population Mitochondria Different-Phenotype (%),[9],3%
same,Population Mitotic Cells (%),[9],33%
same,Population Normal (%),[9],98%
same,Population Pyknosed Nuclei (%),[9],6%
same,Population Tubulin-Different-Phenotype (%),[9],27%
same,Total Cell Count,[9],180
same,Population Apoptotic (%),[10],52%
same,Population Fragmented Nuclei (%),[10],26%
same,Population Healthy Nuclei (%),[10],61%
same,Population Membrane Permeable-Phenotype (%),[10],5%
same,Population Mitochondria Different-Phenotype (%),[10],13%
same,Population Mitotic Cells (%),[10],47%
same,Population Pyknosed Nuclei (%),[10],12%
same,Population Tubulin-Different-Phenotype (%),[10],46%
same,Total Cell Count,[10],152
same,Population Apoptotic (%),[11],71%
same,Population Fragmented Nuclei (%),[11],21%
same,Population Healthy Nuclei (%),[11],71%
same,Population Hoechst High Intensity Objects (%),[11],4%
same,Population Membrane Permeable-Phenotype (%),[11],0%
same,Population Mitochondria Different-Phenotype (%),[11],8%
same,Population Mitotic Cells (%),[11],28%
same,Population Normal (%),[11],95%
same,Population Pyknosed Nuclei (%),[11],7%
same,Population Tubulin-Different-Phenotype (%),[11],71%
same,Total Cell Count,[11],203
same,Population Apoptotic (%),[12],75%
same,Population Fragmented Nuclei (%),[12],45%
same,Population Healthy Nuclei (%),[12],52%
same,Population Hoechst High Intensity Objects (%),[12],0%
same,Population Membrane Permeable-Phenotype (%),[12],3%
same,Population Mitotic Cells (%),[12],25%
same,Population Normal (%),[12],99%
same,Population Pyknosed Nuclei (%),[12],2%
same,Population Tubulin-Different-Phenotype (%),[12],81%
same,Total Cell Count,[12],174
